Laboratory results from ChEMBL document CHEMBL1122031, “(+/-)-4-Aryl-4,5-dihydro-3H-1,3-benzodiazepines. 2. Nuclear-substituted analogues of (+/-)-4,5-dihydro-2,3-dimethyl-4-phenyl-3H-1,3-benzodiazepine and (+/-)-4,5-dihydro-2-ethyl-3-methyl-4-phenyl-3H-1,3-benzodiazepine as potential antidepressant agents” (1982).

Columns and labels:
Format in all cases: functional
[1] = system: Mus musculus; assay: Inhibition of tetrabenazine-induced ptosis (TBZ) in mice by peroral administration; details: po
How it was run: (§1)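 Mice dosed with the compound and scored for prevention of tetrabenazine-induced ptosis. ED₅₀ was derived by linear regression analysis and reported with 95% confidence limits.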

[2] = system: Mus musculus; assay: Compound, administered perorally and was evaluated for prevention of amphetamine aggregation toxicity in mice; details: po
[3] = system: Mus musculus; assay: Compound, administered intraperitoneally and was evaluated for inhibition of pentylenetetrazole (PTZ)-induced lethality in mice; details: ip
[4] = species on record: Mus musculus; assay: Inhibition of pentylenetetrazole (PTZ)-induced lethality in mice
[5] = system: Rattus norvegicus; assay: Compound, administered intraperitoneally and was evaluated for potentiation of the 5-hydroxytryptophan-induced behavioral syndrome in pargyline pretreated rats; details: ip
[6] = species on record: Mus musculus; assay: Evaluated for prevention of amphetamine aggregation toxicity in mice,
[7] = system: Mus musculus; assay: Evaluated for antidepressant activity by inhibition of tetrabenazine-induced ptosis (TBZ) in mice by ip administration; how it was run: as §1

Row | Compound | ED50 [1] | ED50 [2] | ED50 [3] | ED50 [4] | ED50 ([4]; Mus musculus, read-out: ED50) | ED50 [5] | ED50 [6] | ED50 [7]
1 | CCC1=Nc2ccccc2CC(c2ccc(OC)cc2)N1C (centres undefined) | 2.8 mg/kg | > 20 mg/kg | > 40 mg/kg | – | – | – | – | –
2 | CCC1=Nc2ccccc2CC(c2ccccc2C)N1C (centres undefined) | 3.1 mg/kg | – | – | >20 mg/kg | > 40 mg/kg | – | – | –
3 | CC1=Nc2ccccc2CC(c2ccccc2)N1C (centres undefined) [DAZEPINIL] | 2.1 mg/kg | – | – | – | > 40 mg/kg | > 10 mg/kg | > 20 mg/kg | –
4 | COc1ccc(C2Cc3ccccc3N=C(C)N2C)cc1 (centres undefined) | 19.8 mg/kg | > 20 mg/kg | > 40 mg/kg | – | – | – | – | –
5 | CC1=Nc2ccccc2CC(c2ccccc2F)N1C (centres undefined) | 7.6 mg/kg | – | – | – | > 40 mg/kg | > 10 mg/kg | > 20 mg/kg | –
6 | CC1=Nc2ccc(Cl)cc2CC(c2ccccc2)N1C (centres undefined) | – | – | – | – | > 40 mg/kg | – | > 20 mg/kg | ≥ 20 mg/kg
7 | CCC1=Nc2ccccc2CC(c2ccc(C)cc2)N1C (centres undefined) | 6.1 mg/kg | – | – | – | > 40 mg/kg | > 10 mg/kg | > 20 mg/kg | –
8 | CCC1=Nc2ccccc2CC(c2ccc(OC)c(OC)c2)N1C (centres undefined) | – | > 20 mg/kg | > 40 mg/kg | – | – | – | – | 8.2 mg/kg
9 | CC1=Nc2ccc(Cl)cc2CC(c2ccccc2F)N1C (centres undefined) | – | – | – | – | > 40 mg/kg | – | > 20 mg/kg | > 20 mg/kg
10 | CCC1=Nc2ccccc2CC(c2ccc(Cl)cc2)N1C (centres undefined) | – | – | – | – | > 20 mg/kg | – | – | < 5 mg/kg
11 | CCC1=Nc2ccccc2CC(c2ccccc2F)N1C (centres undefined) | 7 mg/kg | – | – | – | > 40 mg/kg | – | > 20 mg/kg | –
12 | CC1=Nc2ccccc2CC(c2ccccc2Cl)N1C (centres undefined) | – | – | – | – | > 40 mg/kg | – | > 20 mg/kg | > 5 mg/kg
13 | CCC1=Nc2ccccc2CC(c2ccc(F)cc2)N1C (centres undefined) | 8.4 mg/kg | – | – | – | – | – | – | –
14 | CC1=Nc2ccccc2CC(c2ccc(F)cc2)N1C (centres undefined) | 3.6 mg/kg | – | – | – | > 40 mg/kg | > 10 mg/kg | > 20 mg/kg | –
15 | COc1ccc(C2Cc3ccccc3N=C(C)N2C)cc1OC (centres undefined) | 5 mg/kg | > 20 mg/kg | > 40 mg/kg | – | – | – | – | –
16 | CCC1=Nc2ccc(Cl)cc2CC(c2ccccc2F)N1C (centres undefined) | – | – | – | >20 mg/kg | > 40 mg/kg | – | – | > 20 mg/kg
17 | CCC1=Nc2ccc(Cl)cc2CC(c2ccccc2)N1C (centres undefined) | – | – | – | >40 mg/kg | > 20 mg/kg | – | – | ~20 mg/kg
18 | CC1=Nc2ccccc2CC(c2ccc(C)cc2)N1C (centres undefined) | 5.2 mg/kg | – | – | – | > 40 mg/kg | > 10 mg/kg | > 20 mg/kg | –
19 | CN(C)CCC=C1c2ccccc2CCc2ccccc21 [AMITRIPTYLINE] | 1.9 mg/kg | – | – | – | – | – | – | –
20 | CCC1=Nc2ccccc2CC(c2ccccc2)N1C (centres undefined) | 1.6 mg/kg | – | – | – | > 40 mg/kg | > 10 mg/kg | > 20 mg/kg | –
21 | CC1=Nc2ccccc2CC(c2ccccc2C)N1C (centres undefined) | 5.5 mg/kg | – | – | – | > 40 mg/kg | – | > 20 mg/kg | –
22 | CC1=Nc2ccccc2CC(c2ccc(Cl)cc2)N1C (centres undefined) | 0.52 mg/kg | – | – | – | > 40 mg/kg | > 10 mg/kg | > 20 mg/kg | –
23 | CCC1=Nc2ccccc2CC(c2ccccc2Cl)N1C (centres undefined) | 4.1 mg/kg | – | – | – | – | – | – | –
